Results on 17 compounds are retold here after ChEMBL document CHEMBL4371014, “Novel Allosteric Ligands of γ-Aminobutyric Acid Transporter 1 (GAT1) by MS Based Screening of Pseudostatic Hydrazone Libraries” (J Med Chem, 2018).

Experiment [1] addresses T1, Sodium- and chloride-dependent GABA transporter 1 (Mus musculus, UniProt P31648). The experiment is described as follows: Inhibition of NO711 binding to mouse GAT1 expressed in HEK293 cell membranes assessed as residual binding preincubated for 4 hrs followed by NO711 addition and measured after 40 mins by LC-ESI-MS/MS analysis. In short, it runs like this:
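Pseudostatic hydrazone libraries were generated with mouse GAT1 present. Each held eight aldehydes (1.0 µM each) plus hydrazine (200 µM), incubated 4 h. NO711 marker was added directly for a further 40 min. Bound marker was released and quantified by LC-ESI-MS/MS as % remaining specific binding, four replicates (means±SD).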

Experiment [2] deals with T1, Sodium- and chloride-dependent GABA transporter 1. The experiment is described as follows: Inhibition of mouse GAT1 expressed in HEK293 cells assessed as reduction in [3H]GABA uptake preincubated for 25 mins followed by [3H]GABA addition and measured after 4 mins by liquid scintillation counting method. The format is cell-based.
The target of experiment [3] is T2, Sodium- and chloride-dependent GABA transporter 1 (Homo sapiens, UniProt P30531). The experiment is described as follows: Inhibition of NO711 binding to human GAT1 expressed in COS cell membranes preincubated for 25 mins by LC-ESI-MS/MS analysis.
Experiment [4] concerns the target T3, GABA transporter 4 (Mus musculus, UniProt P31650).
T3 sequence (P31650 whole entry): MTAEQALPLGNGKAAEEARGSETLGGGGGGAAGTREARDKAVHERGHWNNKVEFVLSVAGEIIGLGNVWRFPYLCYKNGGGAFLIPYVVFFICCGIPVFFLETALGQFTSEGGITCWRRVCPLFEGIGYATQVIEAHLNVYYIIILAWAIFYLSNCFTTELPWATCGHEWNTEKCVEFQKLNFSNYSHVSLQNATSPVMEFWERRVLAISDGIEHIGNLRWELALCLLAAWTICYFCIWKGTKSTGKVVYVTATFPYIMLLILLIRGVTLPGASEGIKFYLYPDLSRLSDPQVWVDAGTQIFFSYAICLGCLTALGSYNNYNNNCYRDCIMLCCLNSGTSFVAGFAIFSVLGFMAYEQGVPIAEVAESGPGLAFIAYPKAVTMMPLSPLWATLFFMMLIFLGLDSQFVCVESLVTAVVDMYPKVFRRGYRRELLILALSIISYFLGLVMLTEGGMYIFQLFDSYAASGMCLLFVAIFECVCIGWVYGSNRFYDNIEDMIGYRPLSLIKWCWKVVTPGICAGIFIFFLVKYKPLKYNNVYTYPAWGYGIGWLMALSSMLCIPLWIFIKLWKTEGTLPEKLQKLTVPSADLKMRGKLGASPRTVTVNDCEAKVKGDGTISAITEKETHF
Description: Inhibition of mouse GAT4 expressed in HEK293 cells assessed as reduction in [3H]GABA uptake preincubated for 25 mins followed by [3H]GABA addition and measured after 4 mins by liquid scintillation counting method. The format is cell-based.

The target in experiment [5] is T2, Sodium- and chloride-dependent GABA transporter 1. Description: Inhibition of NO711 binding to human GAT1 expressed in COS cell membranes by LC-ESI-MS/MS analysis.

Usually Ki stands for a dissociation constant, usually derived from enzyme kinetics or from competition with a known ligand. For orientation: IC50 means the concentration needed to halve the response being measured.

T2 sequence (P30531 whole entry): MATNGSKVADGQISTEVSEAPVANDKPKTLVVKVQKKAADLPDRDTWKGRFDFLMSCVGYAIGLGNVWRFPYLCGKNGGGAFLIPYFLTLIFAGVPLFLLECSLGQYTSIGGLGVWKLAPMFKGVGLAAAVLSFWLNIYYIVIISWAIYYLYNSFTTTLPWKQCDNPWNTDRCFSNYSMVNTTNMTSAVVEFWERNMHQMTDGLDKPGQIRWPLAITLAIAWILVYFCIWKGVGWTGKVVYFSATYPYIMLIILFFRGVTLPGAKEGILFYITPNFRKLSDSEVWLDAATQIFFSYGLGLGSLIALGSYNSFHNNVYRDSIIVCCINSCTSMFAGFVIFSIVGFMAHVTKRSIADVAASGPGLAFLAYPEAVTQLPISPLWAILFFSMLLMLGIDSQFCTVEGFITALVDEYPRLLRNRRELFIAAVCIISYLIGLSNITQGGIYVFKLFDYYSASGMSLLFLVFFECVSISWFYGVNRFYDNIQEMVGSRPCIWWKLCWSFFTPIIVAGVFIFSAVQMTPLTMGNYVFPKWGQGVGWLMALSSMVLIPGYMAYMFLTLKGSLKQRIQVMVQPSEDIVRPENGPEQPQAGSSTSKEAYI

As for `O=C(O)[C@H]1CNC[C@@H](CN/N=C/c2ccc(-c3ccccc3Cl)o2)C1` (racemic), in experiment [1], the Ki is 1.23 µM.

Turning to `O=C(O)[C@H]1CNC[C@@H](CN/N=C/c2ccc(-c3ccc(F)c(C(F)(F)F)c3)o2)C1` (racemic), in experiment [1], the Ki is 1.26 µM.

Take `Cc1ccsc1C(=CCCN1CCC[C@@H](C(=O)O)C1)c1sccc1C` [TIAGABINE]: the Ki in experiment [1] is 0.0275 µM.

With `O=C(O)[C@H]1CNC[C@@H](CN/N=C/c2ccc(-c3cccc(Cl)c3)o2)C1` (racemic), the inhibition constant Ki in experiment [1] was 1.86 µM.

Turning to `O=C(O)[C@H]1CNC[C@@H](CN/N=C/c2cnc(-c3ccc4ccccc4c3)nc2)C1` (racemic), the Ki in experiment [1] is 0.933 µM.

As to `O=C(O)[C@H]1CNC[C@@H](CCN/N=C/c2ccc(-c3ccc(Cl)cc3Cl)o2)C1` (racemic), the IC50 in experiment [2] was 35.5 µM; in experiment [3] it was 30.9 to 135 µM; in experiment [4], 15.1 µM; in experiment [5], 26.9 to 170 µM. Moreover, in experiment [1], the inhibition constant Ki was 0.479 µM.

Turning to `O=C(O)[C@H]1CNC[C@@H](CN/N=C/c2ccc(-c3cc(C(F)(F)F)cc(C(F)(F)F)c3)o2)C1` (racemic), in experiment [1], the Ki is 0.245 µM. For the same compound, the half-maximal inhibitory concentration (IC50) in experiment [3] was 135 µM; in experiment [5] it was 26.9 to 170 µM.

For `O=C(O)[C@H]1CNC[C@@H](CN/N=C/c2ccc(-c3cccc4ccccc34)o2)C1` (racemic), the IC50 in experiment [2] was 22.9 µM; in experiment [3], 42.7 µM; in experiment [4], 75.9 µM; in experiment [5], 26.9 to 170 µM. For the same compound, in experiment [1], the Ki was 0.214 µM.

As for `O=C(O)[C@H]1CNC[C@@H](CN/N=C/c2ccc(-c3cc(C(F)(F)F)ccc3Cl)o2)C1` (racemic), the figures for the IC50 in experiment [2], in experiment [3] and in experiment [5] were 81.3 µM, 30.9 to 135 µM and 26.9 to 170 µM, respectively. In addition, in experiment [1], the Ki is 0.468 µM.

For `O=C(O)[C@H]1CNC[C@@H](CN/N=C/c2ccc(-c3ccccc3Br)o2)C1` (racemic), the inhibitory constant (Ki) in experiment [1] was 1.45 µM.

Regarding `O=C(O)[C@H]1CNC[C@@H](CN/N=C/c2cccc(Oc3ccccc3)c2)C1` (racemic), in experiment [1], the inhibition constant Ki was 0.955 µM.

In the case of `O=C(O)[C@H]1CNC[C@@H](CN/N=C/c2ccc(-c3ccc(Cl)cc3Cl)o2)C1` (racemic), the Ki in experiment [1] is 0.646 µM.

On to `O=C(O)[C@H]1CNC[C@@H](CCN/N=C/c2ccc(-c3ccc(C(F)(F)F)cc3Cl)o2)C1` (racemic), for which the IC50 in experiment [2] is 44.7 µM; in experiment [3], 30.9 to 135 µM; in experiment [4], 41.7 µM; in experiment [5], 26.9 to 170 µM. Also, the Ki in experiment [1] was 0.617 µM.

For `O=C(O)[C@H]1CNC[C@@H](CN/N=C/c2ccc(-c3ccccc3C(F)(F)F)o2)C1` (racemic), the inhibitory constant (Ki) in experiment [1] was 2.29 µM.

As to `O=C(O)[C@H]1CNC[C@@H](CN/N=C/c2ccc(-c3ccc(Cl)cc3[N+](=O)[O-])o2)C1` (racemic), the Ki in experiment [1] is 1.48 µM.

For `O=C(O)[C@H]1CNC[C@@H](CN/N=C/c2ccc(-c3cccc(C(F)(F)F)c3)o2)C1` (racemic), the inhibition constant (Ki) in experiment [1] is 0.708 µM.

In the case of `O=C(O)[C@H]1CNC[C@@H](CN/N=C/c2ccc(-c3ccc(C(F)(F)F)cc3Cl)o2)C1` (racemic), the IC50 is 41.7 µM in experiment [2], 30.9 to 135 µM in experiment [3] and 26.9 to 170 µM in experiment [5]. Further, the Ki in experiment [1] is 0.447 µM.
